MrgX1 agonist: agonists of human MrgX1 receptor, primary screen, HEK293 cells, Fluo-4 calcium flux; 310,000 tested, 0.44% active; B-score at 10 µM; AID 588627, 2011; Fluo-4 calcium fluorescence, agonist mode; stronger effect = higher value;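 active means calcium response B-score plate-corrected fluorescence ratio at least 3 library SD, with starting fluorescence B-score inside 5 SD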
Target sequence (Q96LB2 whole entry, looked up): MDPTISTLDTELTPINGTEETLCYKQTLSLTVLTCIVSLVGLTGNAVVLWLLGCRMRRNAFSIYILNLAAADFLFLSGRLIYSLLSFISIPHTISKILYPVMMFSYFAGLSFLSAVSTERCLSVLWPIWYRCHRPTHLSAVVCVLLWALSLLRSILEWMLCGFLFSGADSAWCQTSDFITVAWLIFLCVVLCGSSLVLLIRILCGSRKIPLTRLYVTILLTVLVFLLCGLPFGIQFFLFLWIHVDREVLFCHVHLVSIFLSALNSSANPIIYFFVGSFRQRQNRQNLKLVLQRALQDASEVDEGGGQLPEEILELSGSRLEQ
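Material: MrgX1-expressing HEK293 cells / Dosing: compound as first of three additions / Incubation: overnight seeding, then 1 h dark dye loading / Signal: Fluo-4 NW calcium fluorescence / Evaluation: B-scored fluorescence response ratio / Benchmarks: positive and negative control wells on each plate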
MrgX1 allo act: positive allosteric modulators of MrgX1, primary screen, HEK293 cells, Fluo-4 calcium flux | Mas-related G-protein coupled receptor member X1 (Homo sapiens), Q96LB2 | FDSS; stronger effect = higher value | B-score at 10 µM | 310,000 tested, 0.63% active | AID 588675, 2011;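 active means plate-corrected calcium response at least 3 library SD above typical, normal starting fluorescence, not activating the receptor alone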;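 further: compound read alongside a low EC10 to EC30 dose of BAM8-22 agonist; peak minus trough fluorescence over baseline measured at the second addition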
RGS4 pot: RGS4 potentiators or activators, primary screen, cell-based, HEK293 M3R inducible RGS4, calcium flux; carbachol calcium flux Fluo4; stronger effect = lower value; B-score at 10 µM; 310,000 tested, 0.92% active;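 active means B-score of the integrated calcium signal more than 4 SD below the library mean, with starting fluorescence not abnormally high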;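 further: negative B-score means reduced calcium response which marks RGS4 activation or potentiation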
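Also added: carbachol at ECmax as muscarinic agonist stimulus; Assay system: HEK293 cells with stable M3R and inducible RGS4; Timing: overnight RGS4 induction, 30 min dye load 37 °C, 20 min compound RT; Measured by: Fluo4-AM (2 µM) calcium-flux fluorescence, kinetic read.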
RGS4 inh: RGS4 inhibitors, primary screen, cell-based, HEK293 M3R inducible RGS4, calcium flux. Regulator of G-protein signaling 4 (Homo sapiens), P49798. Fluo-4 calcium flux; stronger effect = higher value; triggered by carbachol at its EC20. B-score at 10 µM. 310,000 tested, 0.45% active;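 active means B-score, a plate-corrected calcium signal, over three deviations above library mean, with baseline fluorescence within five deviations of library mean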;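 further: RGS4 expression induced by doxycycline in cells with stable M3 receptor; B-score is computed from the integrated fluorescence ratio over baseline after carbachol; higher B-score means a larger calcium signal and so more RGS4 inhibition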
Target sequence (P49798 whole entry, looked up): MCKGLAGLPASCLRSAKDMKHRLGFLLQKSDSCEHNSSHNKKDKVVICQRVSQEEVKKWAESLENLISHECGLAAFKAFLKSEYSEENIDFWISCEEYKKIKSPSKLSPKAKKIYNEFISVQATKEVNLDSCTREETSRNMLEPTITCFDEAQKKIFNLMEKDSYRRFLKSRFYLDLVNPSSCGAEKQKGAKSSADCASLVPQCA
MrgX1 antag: antagonists of human MrgX1 receptor, primary screen, HEK293 cells, Fluo-4 calcium flux; Mas-related G-protein coupled receptor member X1 (Homo sapiens), Q96LB2; BAM8-22 antagonism; stronger effect = lower value; B-score at 10 µM; 310,000 tested, 1.3% active;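 active means calcium-response B-score plate-corrected more than 3 library SD below zero, starting fluorescence within 5 deviations, no agonist response on first addition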;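 further: peak minus trough fluorescence over baseline after final BAM8-22 challenge near maximal dose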
MrgX1 PAM conf: MrgX1 positive allosteric modulators, duplicate retest, confirmation, HEK293 cells, Fluo-4 calcium flux | shares compounds with MrgX1 allo act | Fluo-4 calcium fluorescence, FDSS | activation (ratio percentage), % at 10 µM | 1,200 tested, 13% active | AID 602413, 2012;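 active means ratio at least 3 SD above the weak peptide control, stable starting fluorescence, no direct agonism earlier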;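 further: compound followed by low BAM8-22 agonist challenge near EC20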
HEK293 Ca flux: nonspecific calcium signal in parental HEK293, confirmation, counter-screen for MrgX1 antagonist project, parental HEK293 cells, Fluo-4 calcium flux. shares compounds with MrgX1 antag. 4,000 tested, 2% active. fluorescence ratio F(max-min)/F0 at 10 µM. AID 624111, 2012. Fluo-4 calcium fluorescence, FDSS;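 active means duplicate-averaged calcium fluorescence ratio at least three times the standard deviation of buffer wells, a nonspecific response in parental cells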
HEK293 Ca counter: calcium response in parental HEK293 cells, primary screen, counter-screen for MrgX1 allosteric activator project, cell-based, Fluo-4 calcium flux, duplicate | 4,000 tested, 0.4% active | AID 624114, 2012 | Fluo-4 fluorescence ratio; stronger effect = higher value | shares compounds with MrgX1 antag | fluorescence ratio F(max-min)/F0 at 10 µM;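 active means calcium fluorescence ratio, averaged over duplicates, at least 3 SD of the buffer-well ratio, meaning a nonspecific response in receptor-free cells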;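 further: untransfected parental HEK293 lacking MrgX1 used as counterscreen for MrgX1 allosteric activators; fluorescence change taken during the second addition on a kinetic imager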
HEK293 Ca cntr2: calcium response in parental HEK293 cells, primary screen, counter-screen for MrgX1 agonist project, cell-based, Fluo-4 calcium flux, duplicate, agonist mode; fluorescence ratio F(max-min)/F0 at 10 µM; 4,000 tested, 8.7% active; AID 624115, 2012; Fluo-4 calcium fluorescence (FDSS); stronger effect = higher value; shares compounds with MrgX1 antag;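 active means calcium fluorescence ratio at least three times the spread of buffer wells, meaning a non-specific response in parental cells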
Large screens that a line does not name were inactive (follow-up assays come after a bar, where shown). A selection: hits, their analogues and other compounds. The true share with any hit is near 3.5%.

CC(C)N1CCN(Cc2ccc(-c3ccccc3)cc2)CC1CCO (configuration not stated)	none
Clc1ccc(-c2cc3ccccc3nc2N2CCOCC2)cc1	MrgX1 allo act 11 | MrgX1 PAM conf inactive | HEK293 Ca flux inactive | HEK293 Ca counter inactive | HEK293 Ca cntr2 inactive
Cc1cccc(Oc2ncnc3oc(-c4ccccc4)cc23)c1C	MrgX1 allo act 12.3 | MrgX1 PAM conf 7.6% | HEK293 Ca flux inactive | HEK293 Ca counter inactive | HEK293 Ca cntr2 inactive
CCN(c1cccc(C)c1)S(=O)(=O)c1ccc(-n2cccn2)cc1	MrgX1 allo act 6.99 | MrgX1 PAM conf inactive | HEK293 Ca flux inactive | HEK293 Ca counter inactive | HEK293 Ca cntr2 inactive
Nc1nc2n(n1)C(c1cccc(Cl)c1)CC(c1ccc(F)cc1)N2 (configuration not stated)	MrgX1 allo act 9.68 | MrgX1 PAM conf inactive | HEK293 Ca flux inactive | HEK293 Ca counter inactive | HEK293 Ca cntr2 inactive
CN1C=CC=C/C1=C1\SC(=S)N(N)C1=O	none
Cc1n[nH]c(C)c1CCC(=O)N/N=C/c1cccs1	none
C=C(C)COc1ccc(-c2[nH]ncc2-c2ccccc2OC)c(O)c1	MrgX1 allo act 17.7 | MrgX1 PAM conf inactive | HEK293 Ca flux inactive | HEK293 Ca counter inactive | HEK293 Ca cntr2 inactive
O=C(COC(=O)c1ccc2[nH]c3c(c2c1)CCCC3)Nc1ccccc1Cl	none
Cc1ccc(S(=O)(=O)N2CCCC2C(=O)OCC(=O)Nc2ccc3c(c2)OCO3)cc1 (configuration not stated)	MrgX1 allo act 16.8 | MrgX1 PAM conf inactive | HEK293 Ca flux inactive | HEK293 Ca counter inactive | HEK293 Ca cntr2 inactive
CC(=O)Nc1ccc(-c2csc(NC(=O)C3=COCCO3)n2)cc1	none
COc1ccc(OCCOC(=O)CCS(=O)(=O)c2ccc(C)cc2)cc1	none
CCCCCN1CC(=O)N2[C@@H](Cc3c([nH]c4ccccc34)C2(C)C)C1=O	none
COc1ccc(CNc2ccccc2)cc1Br	MrgX1 allo act 9.41 | MrgX1 PAM conf inactive | HEK293 Ca flux inactive | HEK293 Ca counter inactive | HEK293 Ca cntr2 inactive
CCCCc1cc(=O)oc2cc(OC(C)C(=O)NCc3ccccn3)c(Cl)cc12 (configuration not stated)	MrgX1 allo act 13.5 | MrgX1 PAM conf inactive | HEK293 Ca flux inactive | HEK293 Ca counter inactive | HEK293 Ca cntr2 inactive
CCOC(=O)c1c(C)n(C)c2ccc(O)c(CN3CCN(C)CC3)c12	none
O=C(NCCCCc1ccccc1)C1CCCC1	none
c1ccc(-c2nc3c(ccc4ccccc43)[nH]2)nc1	MrgX1 allo act 6.75 | MrgX1 PAM conf inactive | HEK293 Ca flux inactive | HEK293 Ca counter inactive | HEK293 Ca cntr2 inactive
Cc1ccc(-n2c(C)cc(C(=O)CSc3nncs3)c2C)cc1	MrgX1 allo act 7.04 | MrgX1 PAM conf 2.1% | HEK293 Ca flux inactive | HEK293 Ca counter inactive | HEK293 Ca cntr2 inactive
Cc1nn(-c2ccccc2)nc1C(=O)Nc1nnc(C(F)(F)F)s1	MrgX1 allo act 6.53 | MrgX1 PAM conf inactive | HEK293 Ca flux inactive | HEK293 Ca counter inactive | HEK293 Ca cntr2 67.7
